This is a sample that favours compounds with a hit; in the whole collection about 5.8% have one here.
Tcruzi prolif: inhibitors of T. cruzi proliferation; T. cruzi beta-gal in NIH3T3, GalScreen luminescence, 90 h; inhibition, % at 8.34 µM; 5.9% of 77,000 active; AID 624255;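 active = mean inhibition above about 93%, with at least 55% of replicates each passing it, limit read from the data, passing the limit was not always enough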
GASC1 inh: KDM4C (human) demethylase inhibition; 0.15% of 96,000 active; GST-KDM4C 2-372, H3K9me3 peptide, LANCE TR-FRET; AID 720574; inhibition, % at 12.5 µM;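 active = mean replicate inhibition above about 25%, with at least 55% of replicates also reaching it, limit read from the data, passing the limit was not always enough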
Target sequence (Q9H3R0 2-372 limits assumed): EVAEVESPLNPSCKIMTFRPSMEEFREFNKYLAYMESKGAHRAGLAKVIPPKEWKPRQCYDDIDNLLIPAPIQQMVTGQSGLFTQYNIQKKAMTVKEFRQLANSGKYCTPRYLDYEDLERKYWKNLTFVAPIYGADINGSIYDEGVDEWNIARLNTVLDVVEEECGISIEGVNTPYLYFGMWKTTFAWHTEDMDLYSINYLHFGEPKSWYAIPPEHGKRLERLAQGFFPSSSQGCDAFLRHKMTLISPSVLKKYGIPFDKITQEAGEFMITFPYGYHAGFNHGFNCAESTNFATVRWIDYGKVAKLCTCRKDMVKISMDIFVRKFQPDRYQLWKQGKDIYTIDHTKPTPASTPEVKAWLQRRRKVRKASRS
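Compound: one test concentration per compound; Material: GST-GASC-1 enzyme fragment 2-372; Amount: GASC-1 enzyme at 10 nM final in reaction; Also added: H3K9me3 peptide substrate, Fe(II), 2-oxoglutarate; Technique: LANCE TR-FRET; Times: 30 min demethylation and 1 h detection at room temperature.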
Pf Dd2 growth: inhibitors of Plasmodium falciparum Dd2 growth. P. falciparum Dd2 growth, SYBR Green, 72 h; hits give low values. AID 1159554. activity change, % at 10 µM. 2.3% of 94,000 active; in the data active = activity change below about -80%
IDH1 R132H inh: IDH1 R132H (human) inhibition. O75874. IDH1 R132H reductase, diaphorase/resazurin fluorescence, 60 min. inhibition, % at 10 µM. 0.18% of 70,000 active. AID 624101; in the data active = inhibition above about 34%
Numbers stand for hits; n = inactive; x = not tested or not shown.

SMILES | Tcruzi prolif | GASC1 inh | Pf Dd2 growth | IDH1 R132H inh
C[C@@H]1CN([C@@H](C)CO)C(=O)c2c(c3ccccc3n2C)-c2ccccc2CO[C@@H]1CN(C)Cc1ccc(Oc2ccccc2)cc1 | x | n | -87.3 | x
C[C@H]1CN([C@@H](C)CO)S(=O)(=O)c2ccc(C#Cc3ccccc3F)cc2O[C@H]1CN(C)C(=O)c1ccc2c(c1)OCO2 | x | n | -88 | x
COCC#Cc1ccc(CC[C@H]2O[C@H]3CC[C@@H](CO)O[C@H]3C[C@@H]2n2cc(C3CC3)nn2)cc1 | x | x | -89 | x
COc1ccc2c3c(n(C)c2c1)[C@H](CO)N(Cc1ccc(Cl)cc1)CC31CCN(CC2CC2)CC1 | x | n | -88 | x
COc1cccc(NC(=O)N(C)C[C@H]2Oc3cc(C#Cc4ccncc4)ccc3S(=O)(=O)N([C@@H](C)CO)C[C@@H]2C)c1 | n | n | n | x
C[C@@H]1CN([C@H](C)CO)C(=O)Cc2cc(NC(=O)CCCCCC(=O)Nc3ccccc3N)ccc2O[C@H]1CN(C)Cc1ccc2c(c1)OCO2 | n | n | n | n
COc1cccc(NC(=O)N(C)C[C@@H]2Oc3cc(C#Cc4ccncc4)ccc3S(=O)(=O)N([C@H](C)CO)C[C@H]2C)c1 | n | n | n | x
CCCN1[C@H](CO)[C@H](c2ccc(C3=CCCC3)cc2)[C@H]1CN(C(C)=O)C1CCCC1 | x | n | -95.2 | x
O=C(C[C@H]1CC[C@H]2[C@@H](COC[C@H](O)CN2Cc2ccc(Oc3ccccc3)cc2)O1)N1CCOCC1 | n | n | n | x
C[C@H](NC(=O)N(C)C[C@H]1OCc2ccccc2-c2c(n(C)c3ccccc23)C(=O)N([C@@H](C)CO)C[C@@H]1C)c1ccccc1 | n | n | -81 | x
CCC(CC)C(=O)N1c2ccccc2CCc2ccccc21 | x | x | x | n
COc1ccc2c3c([nH]c2c1)[C@H](CO)N(Cc1ccncc1)CC31CCN(Cc2ccc(-c3ccccn3)cc2)CC1 | x | n | -89 | x
COc1ccc(S(=O)(=O)Nc2ccc3c(c2)CC(=O)N([C@@H](C)CO)C[C@H](C)[C@@H](CN(C)Cc2ccc(C(=O)Nc4ccccc4N)cc2)O3)cc1 | x | n | -88.1 | n
CCCC#Cc1ccc(CC[C@H]2O[C@H]3CC[C@H](CO)O[C@H]3C[C@@H]2n2cc(C(C)(C)O)nn2)cc1 | x | x | -85 | x
COC(=O)[C@H]1[C@H](CO)[C@H]2Cn3c(ccc(-c4ccc(F)cc4)c3=O)[C@H]2N1C(=O)C1CC1 | n | n | n | x
C[C@@H]1CCCCO[C@@H](CN(C)Cc2ccc(C(=O)Nc3ccccc3N)cc2)[C@@H](C)CN([C@H](C)CO)C(=O)c2cc(NC(=O)CCC(F)(F)F)ccc2O1 | x | n | -92 | x
COc1cc(/C=C/C(=O)NCCSc2c[nH]c3ccccc23)cc(OC)c1OC | x | x | x | n
CCCC#Cc1cnc2c(c1)C(=O)N([C@H](C)CO)C[C@@H](C)[C@H](CN(C)Cc1cccnc1)O2 | n | n | n | n
C[C@@H]1CCCCO[C@H](CN(C)S(=O)(=O)c2ccc(F)cc2)[C@H](C)CN([C@@H](C)CO)C(=O)c2cc(NC(=O)Nc3ccc(C(F)(F)F)cc3)ccc2O1 | n | n | -86 | n
C[C@@H]1CN([C@H](C)CO)C(=O)c2cccc(NC(=O)CCCCCC(=O)Nc3ccccc3N)c2O[C@@H]1CN(C)Cc1ccc2c(c1)OCO2 | x | n | -85 | n
C[C@@H]1CN([C@@H](C)CO)C(=O)c2cc(NC(=O)Cc3ccccc3)ccc2O[C@H]1CN(C)Cc1ccc(Oc2ccccc2)cc1 | n | n | n | x
COc1cccc(NC(=O)N2[C@H](CO)[C@H](c3ccccc3)[C@H]2CNCC(C)C)c1 | n | n | -82 | x
Cc1ccc(S(=O)(=O)Nc2ccc3c(c2)C(=O)N([C@@H](C)CO)C[C@@H](C)[C@@H](CN(C)C(=O)Nc2ccc(C(F)(F)F)cc2)OCCCC[C@H](C)O3)cc1 | n | n | -82.0 | x
CC(C)C#Cc1ccc2c(c1)O[C@@H](CN(C)CC1CCOCC1)[C@H](C)CN([C@@H](C)CO)S2(=O)=O | n | n | n | n
COc1ccc(-c2nn(C)c(=O)c3ccccc23)cc1CNC(=O)Nc1ccccc1 | x | x | x | n
SMILES | Tcruzi prolif | GASC1 inh | Pf Dd2 growth | IDH1 R132H inh
C[C@@H]1CCCCO[C@@H](CN(C)CC2CC2)[C@H](C)CN([C@@H](C)CO)C(=O)c2cc(NC(=O)Nc3ccc(C(F)(F)F)cc3)ccc2O1 | n | n | n | x
COc1c(O)cc2c(c1O)C(=O)OC(C)C2O (stereo unspecified) | x | x | x | n
C[C@H](CO)N1C[C@H](C)[C@@H](CN(C)Cc2ccc3c(c2)OCO3)Oc2ccc(NC(=O)Nc3ccc4c(c3)OCO4)cc2CC1=O | n | n | -91 | n
C[C@@H]1CCCCO[C@H](CN(C)Cc2ccc(C(F)(F)F)cc2)[C@@H](C)CN([C@@H](C)CO)C(=O)c2cc(NC(=O)Nc3ccc(C(F)(F)F)cc3)ccc2O1 | n | n | n | x
Cc1ccc(S(=O)(=O)N(C)C[C@@H]2OCCCC[C@H](C)Oc3ccc(NC(=O)Nc4ccc(C(F)(F)F)cc4)cc3C(=O)N([C@@H](C)CO)C[C@@H]2C)cc1 | x | n | -85 | n
COc1ccc(-c2nnc3c4ccccc4c(C)nn23)cc1S(=O)(=O)N1CCN(C)CC1 | x | x | x | n
COc1ccc(S(=O)(=O)Nc2ccc3c(c2)CC(=O)N([C@H](C)CO)C[C@H](C)[C@@H](CN(C)Cc2ccc(C(=O)Nc4ccccc4N)cc2)O3)cc1 | n | n | -85.4 | n

Screening data from PubChem BioAssay.
